Assay outcomes: PubChem BioAssay, several laboratories
A selection: hits, their analogues and other compounds. The true share with any hit is near 4.9%.
HSF1 activator: increases HSF-1 driven luciferase reporter signal; NIH3T3-HGL HSF-1 luciferase reporter, MG132, 8 h; 100% = twice DMSO control signal; activation, % at 9 µM; 300,000 compounds, 1.7% hits; AID 504408;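 active = mean replicate activation of at least 50% with a set share of replicates each reaching 50%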;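 note: 0% = median of the neutral control wells and 100% = twice that signal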
HSF1 inh: HSF1 inhibition; NIH3T3-HGL HSE-luciferase, MG132-induced, luminescence 8 h; hits give low values; activity change, negative = inhibition, % at 7.5 µM (by protocol); 300,000 compounds, 0.77% hits;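 active = more than half of replicate wells show activity change below -50%, luminescence cut by over half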;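 note: luciferase reports HSF-1 transcriptional activity via heat shock element; 0% = median of DMSO wells and -100% = zero luminescence signal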
CHT block: inhibits the human high affinity choline transporter; Q9GZV3; CHT-expressing cells, membrane potential dye, choline response; hits give low values; B-score at 10 µM; 310,000 compounds, 0.86% hits;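 active = B-score over 3 SD under the library average, and starting fluorescence ratio not unusually high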;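 note: choline stimulus applied at its EC90 after an EC20 pre-addition; B-score computed on integrated fluorescence ratio after choline addition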
Lipid droplet: modulators of hepatic lipid droplet formation | AML12 mouse hepatocytes, oleate lipid droplets, BODIPY imaging | inhibition, % at 6.5 µM | 240,000 compounds, 0.4% hits | AID 1656;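 active = lipid droplet intensity inhibited by at least 50%, with more than 500 cells counted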
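material = mouse AML12 hepatocyte cell line, fixed after treatment | also added = 100 µM oleic acid challenge | doses = compound at 6.5 µM only | schedule = overnight exposure | technique = Image-based BODIPY and DAPI two-channel analysis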
PHOSPHO1 inh: PHOSPHO1 (human) inhibition; AID 1565; inhibition, % at 13.3 µM; recombinant PHOSPHO1, absorbance phosphatase assay; Q8TCT1; 290,000 compounds, 1.1% hits; in the data active = inhibition above about 60%
Target sequence (Q8TCT1 whole entry, looked up): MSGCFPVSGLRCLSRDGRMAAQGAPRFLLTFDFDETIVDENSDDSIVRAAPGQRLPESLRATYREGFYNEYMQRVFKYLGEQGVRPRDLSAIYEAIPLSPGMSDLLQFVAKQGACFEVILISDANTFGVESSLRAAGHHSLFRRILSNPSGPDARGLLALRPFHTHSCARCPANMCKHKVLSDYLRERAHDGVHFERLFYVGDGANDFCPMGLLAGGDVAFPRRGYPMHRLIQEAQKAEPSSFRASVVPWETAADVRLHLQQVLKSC
CHT PAM: human CHT allosteric activation | CHT-expressing cells, membrane potential dye, choline EC20; hits give high values; LV-AA mutant CHT in HEK293 cells | B-score at 10 µM | 310,000 compounds, 0.49% hits;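 active = initial fluorescence not abnormally high and integrated response B-score, plate-corrected, over 3 SD above library mean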
CHT block conf: human CHT inhibition, confirmatory screen; shares compounds with CHT block; CHT-expressing cells, choline membrane potential dye; LV-to-AA substituted CHT, HEK293 cells; CHT activity remaining % of control (hits give low values), % at 10 µM; 2,400 compounds, 70% hits; AID 493221;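 active = choline transporter activity left, mean of duplicates at 10 µM, below buffer-only control mean minus 3 SD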;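 note: depolarization triggered by choline at its EC90 following an EC20 pre-addition; 0% = hemicholinium-3 full block and 100% = buffer-only control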
HEK293 MPD ctr: activity in parental HEK293 cells lacking CHT; membrane potential ratio readout (active if shifted either direction beyond buffer ±3SD; no single direction) at 10 µM; AID 493222; membrane potential dye, choline response; active = decrease or increase beyond buffer ±3SD; shares compounds with CHT block; 2,400 compounds, 4% hits;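 note: parental cells lack the transporter so any hit is non-specific; ratio is peak minus trough fluorescence over baseline after EC90 choline challenge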
Active calls of the source: *; i = inactive; x = no result shown.

SMILES | HSF1 activator | HSF1 inh | CHT block | Lipid droplet | PHOSPHO1 inh | CHT PAM | CHT block conf | HEK293 MPD ctr
COCCCC1CCN(C(=O)c2cc(COc3ccc(C)nc3)on2)CC1 | 1 | -3 | i | -17 | 18 | i | x | x
CC1CCCCC1NC(=S)Nc1ccc(SC(F)F)cc1 (configuration not stated) | 3 | -8 | -5.5* | 3 | -1 | i | 66%* | i
CCCCNC(=S)Nc1ccc([N+](=O)[O-])cc1 | 17 | 2 | -9.2* | 12 | 0 | i | 35%* | i
Cc1ccccc1NC(=O)c1ccc(F)c(S(=O)(=O)NCC2CCCO2)c1 (configuration not stated) | 8 | 0 | -7.7* | 16 | 40 | i | 21%* | i
COc1cccc(OCCSc2nnc3sc4ccccc4n23)c1 | 28 | 0 | -8.7* | -13 | -11 | i | i | i
OCCn1nc(-c2ccccc2)cc1-c1ccccc1 | 9 | -2 | -9.3* | -13 | 19 | i | 26%* | i
CC(C)(C)c1ccc(C(=O)NC(=S)NCc2ccco2)cc1 | 32 | 3 | i | -23 | 37 | i | x | x
O=C(Cc1ccc(S(=O)(=O)N2CCOCC2)s1)Nc1ccc(N2CCOCC2)cc1 | 7 | 4 | -5.1* | 1 | -72 | i | i | i
COc1ccc(CN2CCN(CC=C(C)C)C(CCO)C2)cc1Cn1cccn1 (configuration not stated) | 6 | -3 | -6* | 6 | 18 | i | 64%* | i
O=C(Nc1ccc(Cc2ccncc2)cc1)c1cc(F)c(F)cc1Cl | 11 | 6 | -8.5* | -16 | 32 | i | i | i
Cc1[nH]nc2c1C1(CCN(Cc3ccccc3)CC1)C(C#N)=C(N)O2 | -7 | -3 | i | -5 | 44 | i | x | x
COc1ccc(-c2nn(CCC#N)cc2C(=O)Nc2ccccn2)cc1OC | -1 | -6 | i | 3 | x | i | x | x
c1ccc2[nH]c(CSc3nc4ccccc4s3)nc2c1 | 19 | 16 | -6* | x | 14 | i | i | i
CCc1sc(C(=O)Nc2ccc(F)cc2C)cc1C | 6 | 13 | i | -4 | -6 | i | x | x
CC(=O)c1cccc(NC(=O)CN2C=NS(=O)(=O)c3ccc(C)cc32)c1 | 26 | 14 | i | 2 | 42 | i | x | x
CCN=c1scc(-c2ccco2)n1/N=C/c1ccc(OC)c(O)c1 | 22 | 3 | i | -5 | -7 | i | x | x
NC(=O)c1ccc(C2SCC(=O)N2Cc2ccccc2)cc1 (configuration not stated) | 3 | -2 | -6.3* | x | 14 | i | i | i
C=Cn1cc[n+](CC(=O)c2ccc(Cl)c(Cl)c2)c1 | 12 | -4 | -7.2* | 4 | 20 | i | 48%* | i
Cc1cccc(CC(Cc2nc3ccccc3[nH]2)c2nc3ccccc3[nH]2)c1 (configuration not stated) | 10 | -4 | -9* | -2 | 31 | i | 59%* | i
CN1C(=O)C(C)(C)c2cc(S(=O)(=O)N3CCC(C(=O)NCc4ccc(F)cc4)CC3)ccc21 | 3 | -1 | i | -17 | 15 | i | x | x
Cc1ccc(Nc2nc(CSc3nnc(-c4ccc(F)cc4)n3C)cs2)cc1 | -25 | -12 | -6* | -39 | -16 | i | 48%* | i
Cc1ccccc1OCCSc1nnc(C)n1-c1ccccc1 | -3 | -1 | -5.2* | -13 | 13 | i | i | i
Cc1nc(N2CCN(C(=O)c3ccc(Cl)cc3)CC2)c(C#N)c2c1COC(C)(C)C2 | 18 | 0 | i | -9 | 15 | i | x | x
CCN(CC)CCCNC(=O)c1cc(-c2ccc(Cl)c(Cl)c2)on1 | 1 | -4 | -6.7* | x | -2 | i | 31%* | i
